# Source: ChEMBL document CHEMBL1122987, “Synthesis and central dopaminergic effects of N-(4,6-dimethyl-2-pyridinyl)benzamides” (1985)
# What was measured:
# Mus musculus [1] = species: Mus musculus; assay: Motility against number of interrupted beams in 1 hour in reserpine treated mice by 4 determinations; type: functional
# Mus musculus [2] = species: Mus musculus; assay: Motility against number of interrupted beams in 1 hr in reserpine & apomorphine treated mice by 9 determinations; type: functional
# Summary of the method: (§1)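 Mice reserpinized (10 mg/kg ip), then apomorphine 2 mg/kg ip given 20 h later; benzamide dosed 1 h before apomorphine. Individual photocell beam interruptions recorded for 60 min after apomorphine. Controls received acacia gum aqueous suspension; means ± SEM, Student's t test vs controls.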
# Mus musculus [3] = species: Mus musculus; assay: Antipsychotic effect was tested against motility scores in reserpinized mice at a control value of 11; type: functional
# Mus musculus [4] = species: Mus musculus; assay: Motility against number of interrupted beams in 1 hour in naive mice by 9 determinations; type: functional
# Rattus norvegicus [5] = species: Rattus norvegicus; assay: Compound was evaluated for the homovanillic acid levels of rats limbic system by 7 determinations; type: functional
# Summary of the method: (§2)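 Male Wistar C.F. rats (200 ± 20 g); limbic system dissected 5 h post-dose, HVA extracted and determined by fluorimetry (µg/g tissue). Vehicle controls received acacia gum aqueous suspension; means ± SEM, Student's t test.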
# Rattus norvegicus [6] = species: Rattus norvegicus; assay: Compound was evaluated for the homovanillic acid levels of rats corpus striata by 7 determinations; type: functional
# Summary of the method: (§3)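 Male Wistar C.F. rats (200 ± 20 g); corpus striatum removed 5 h after dosing, HVA extracted from tissue and measured fluorimetrically, expressed as µg/g. Controls got acacia gum suspension; means ± SEM, Student's t test vs controls.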
# Mus musculus [7] = species: Mus musculus; assay: Antipsychotic effect was tested against motility scores in naive mice at a control value of 815; type: functional
# Rattus norvegicus [8] = species: Rattus norvegicus; assay: Compound was evaluated for the homovanillic acid levels of rats limbic system by 8 determinations; type: functional; summary of the method: as §2
# Mus musculus [9] = species: Mus musculus; assay: Motility of the Compound was tested against number of interrupted beams in 1 hour in naive mice by 10 determinations; type: functional
# Mus musculus [10] = species: Mus musculus; assay: Motility of the Compound was tested against number of interrupted beams in 1 hr in reserpine & apomorphine treated mice by 12 determinations; type: functional; summary of the method: as §1
# Mus musculus [11] = species: Mus musculus; assay: Motility against number of interrupted beams in 1 hour in naive mice by 10 determinations; type: functional
# Mus musculus [12] = species: Mus musculus; assay: Motility against number of interrupted beams in 1 hour in reserpine treated mice by 4 determinations.; type: functional
# Mus musculus [13] = species: Mus musculus; assay: Motility against number of interrupted beams in 1 hr in reserpine & apomorphine treated mice by 10 determinations; type: functional; summary of the method: as §1
# Rattus norvegicus [14] = species: Rattus norvegicus; assay: Compound was evaluated for the homovanillic acid levels of rats corpus striata by 11 determinations; type: functional; summary of the method: as §3
# Mus musculus [15] = species: Mus musculus; assay: Motility against number of interrupted beams in 1 hr in reserpine & apomorphine treated mice by 21 determinations; type: functional; summary of the method: as §1
# Rattus norvegicus [16] = species: Rattus norvegicus; assay: Compound was evaluated for the homovanillic acid levels of rats limbic system by 15 determinations; type: functional; summary of the method: as §2
# Rattus norvegicus [17] = species: Rattus norvegicus; assay: Compound was evaluated for the homovanillic acid levels of rats corpus striata by 14 determinations; type: functional; summary of the method: as §3
# Mus musculus [18] = species: Mus musculus; assay: Motility against number of interrupted beams in 1 hour in reserpine treated mice by 9 determinations.; type: functional
# Mus musculus [19] = species: Mus musculus; assay: Motility against number of interrupted beams in 1 hour in naive mice by 15 determinations; type: functional
# Mus musculus [20] = species: Mus musculus; assay: Motility against number of interrupted beams in 1 hr in reserpine & apomorphine treated mice by 11 determinations; type: functional; summary of the method: as §1
# Rattus norvegicus [21] = species: Rattus norvegicus; assay: Compound was evaluated for the homovanillic acid levels of rats corpus striata by 18 determinations; type: functional; summary of the method: as §3
# Mus musculus [22] = species: Mus musculus; assay: Motility against number of interrupted beams in 1 hour in reserpine treated mice by 13 determinations; type: functional
# Rattus norvegicus [23] = species: Rattus norvegicus; assay: Compound was evaluated for the homovanillic acid levels of rats limbic system by 17 determinations; type: functional; summary of the method: as §2
# Rattus norvegicus [24] = species: Rattus norvegicus; assay: Compound was evaluated for the homovanillic acid levels of rats Corpus striata by 7 determinations; type: functional; summary of the method: as §3
# Rattus norvegicus [25] = species: Rattus norvegicus; assay: Compound was evaluated for the homovanillic acid levels of rats limbic system by 6 determinations; type: functional; summary of the method: as §2
# Mus musculus [26] = species: Mus musculus; assay: Antipsychotic effect was tested against motility scores in reserpinized mice at a control value of 11; toxic; type: functional, organism-based
# Mus musculus [27] = species: Mus musculus; assay: Motility of the Compound was tested against number of interrupted beams in 1 hr in reserpine & apomorphine treated mice by 14 determinations; type: functional; summary of the method: as §1
# Rattus norvegicus [28] = species: Rattus norvegicus; assay: Compound Evaluated for the homovanillic acid levels of rats corpus striata by 12 determinations; type: functional; summary of the method: as §3
# Rattus norvegicus [29] = species: Rattus norvegicus; assay: Compound Evaluated for the homovanillic acid levels of rats limbic system by 12 determinations; type: functional; summary of the method: as §2
# Mus musculus [30] = species: Mus musculus; assay: Motility against number of interrupted beams in 1 hour in naive mice by 13 determinations; type: functional
# Mus musculus [31] = species: Mus musculus; assay: Motility of the Compound was tested against number of interrupted beams in 1 hour in reserpine treated mice by 8 determinations; type: functional
Structure (SMILES),Motility (Mus musculus [3]),Motility (Mus musculus [7]),further results
Cc1cc(C)nc(NC(=O)c2ccc(F)cc2)c1,113,291,Motility (Mus musculus [1]): 118.2; Motility (Mus musculus [2]): 491; Motility (Mus musculus [4]): 299; HVA level (Rattus norvegicus [5]): 0.194 µg/g; HVA level (Rattus norvegicus [6]): 0.667 µg/g
Cc1cc(C)nc(NC(=O)c2cccc(N)c2)c1,4,652,
CC(=O)Nc1ccc(C(=O)Nc2cc(C)cc(C)n2)cc1,12,522,
COc1ccc(Cl)cc1C(=O)Nc1cc(C)cc(C)n1,19,748,
CCN(C(=O)c1ccccc1)c1cc(C)cc(C)n1,31,914,
CC(=O)Nc1cccc(C(=O)Nc2cc(C)cc(C)n2)c1,8,777,
Cc1cc(C)nc(NC(=O)c2cccc(C(F)(F)F)c2)c1,4,661,
CCN(CC)CCNC(=O)c1cc(Cl)c(N)cc1OC [METOCLOPRAMIDE],,,HVA level (Rattus norvegicus [8]): 0.618 µg/g; Motility (Mus musculus [9]): 126; HVA level (Rattus norvegicus [6]): 2.531 µg/g; Motility (Mus musculus [10]): 63
Cc1cc(C)nc(NC(=O)c2ccc([N+](=O)[O-])cc2)c1,0,746,
CCN(C(=O)c1ccc(F)cc1)c1cc(C)cc(C)n1,29,965,
Cc1cc(C)nc(NC(=O)c2ccccc2O)c1,0,747,
CCS(=O)(=O)c1ccc(OC)c(C(=O)Nc2cc(C)cc(C)n2)c1,16,841,
COc1ccc(C(=O)Nc2cc(C)cc(C)n2)cc1,0,456,
Cc1cc(C)nc(NC(=O)c2ccc(N)cc2)c1,9,337,Motility (Mus musculus [11]): 439; Motility (Mus musculus [12]): 0; HVA level (Rattus norvegicus [5]): 0.268 µg/g; Motility (Mus musculus [13]): 385; HVA level (Rattus norvegicus [14]): 0.308 µg/g
COc1cccc(C(=O)Nc2cc(C)cc(C)n2)c1,0,822,
Cc1cc(C)nc(NC(=O)c2ccc(Br)cc2)c1,0,797,

Structure (SMILES),Motility (Mus musculus [3]),Motility (Mus musculus [7]),further results
CSc1ccc(C(=O)Nc2cc(C)cc(C)n2)cc1,0,770,
Cc1cc(C)nc(NC(=O)c2ccc(Cl)cc2)c1,72,630,Motility (Mus musculus [15]): 577; HVA level (Rattus norvegicus [16]): 0.355 µg/g; Motility (Mus musculus [11]): 619; HVA level (Rattus norvegicus [17]): 0.644 µg/g; Motility (Mus musculus [18]): 73.4
Cc1cccc(C(=O)Nc2cc(C)cc(C)n2)c1,0,505,
CCOc1ccc(C(=O)Nc2cc(C)cc(C)n2)cc1,4,552,
CCCN(C(=O)c1ccccc1)c1cc(C)cc(C)n1,8,780,
COc1ccccc1C(=O)Nc1cc(C)cc(C)n1,7,646,
Cc1cc(C)nc(NC(=O)c2cccc(Cl)c2)c1,52,617,Motility (Mus musculus [19]): 577; Motility (Mus musculus [20]): 727; HVA level (Rattus norvegicus [21]): 0.396 µg/g; Motility (Mus musculus [22]): 41.2; HVA level (Rattus norvegicus [23]): 0.141 µg/g
CCN(C(=O)c1cccc(Cl)c1)c1cc(C)cc(C)n1,21,941,
CCN1CCCC1CNC(=O)c1cc(S(=O)(=O)CC)ccc1OC (stereo unspecified) [SULTOPRIDE],,,HVA level (Rattus norvegicus [24]): 1.898 µg/g; Motility (Mus musculus [11]): 135; Motility (Mus musculus [20]): 152; HVA level (Rattus norvegicus [25]): 0.493 µg/g
Cc1cc(C)nc(NC(=O)c2cccc([N+](=O)[O-])c2)c1,15,634,
Cc1cc(C)nc(N(C)C(=O)c2ccccc2)c1,,796,Motility (Mus musculus [26]): Toxic
Cc1cc(C)nc(NC(=O)c2ccccc2)c1,83,450,Motility (Mus musculus [27]): 642; HVA level (Rattus norvegicus [28]): 0.504 µg/g; HVA level (Rattus norvegicus [29]): 0.297 µg/g; Motility (Mus musculus [30]): 427; Motility (Mus musculus [31]): 85.1
Cc1cc(C)nc(NC(=O)c2ccccc2Cl)c1,4,875,
COc1ccc(S(C)(=O)=O)cc1C(=O)Nc1cc(C)cc(C)n1,2,755,
Cc1cc(C)nc(NC(=O)c2cccc(Br)c2)c1,21,826,
